Reference: ChEMBL document CHEMBL1149718, “Antibacterial activity of crinitol and its potentiation” (1992)
In brackets after ≈: the same amount, converted by molar mass. Activity calls are given as the source filed them. The rule behind the calls is not given here.

What was measured:
Staphylococcus aureus [1] = test: Antibacterial activity against Staphylococcus aureus ATCC 12598 up to 800 ug/ml after 2 days by broth dilution method; assay type: functional, organism-based
How it was run: (§1)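 Broth dilution in 0.8% nutrient broth, 0.5% yeast extract and 0.1% glucose. Compound in DMF, diluted twofold, 1% DMF final, highest 800 µg/ml. Inoculum was a 2-day-old culture, reactivated at 30° with shaking (B. subtilis), at 30° stationary (Br. ammoniagenes) or at 37° stationary (others). Stationary incubation 2 days; growth by OD at 660 nm; MIC = lowest concentration with no growth.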

Cutibacterium acnes [2] = test: Antibacterial activity against Propionibacterium acnes ATCC 11827 up to 800 ug/ml after 2 days by broth dilution method; assay type: functional, organism-based; how it was run: as §1
[3] = test system: Corynebacterium ammoniagenes; test: Antibacterial activity against Brevibacterium ammoniagenes ATCC 6872 up to 800 ug/ml after 2 days by broth dilution method; assay type: functional, organism-based; how it was run: as §1
Streptococcus mutans [4] = test: Antibacterial activity against Streptococcus mutans ATCC 25175 up to 800 ug/ml after 2 days by broth dilution method; assay type: functional, organism-based
How it was run: (§2)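 Twofold broth dilution in 3.7% brain heart infusion broth. Sample dissolved in DMF, 1% DMF final, top concentration 800 µg/ml. Inoculated with 2-day-old culture reactivated in stationary culture at 37°. Stationary incubation for 2 days, turbidity read at 660 nm; MIC taken as lowest concentration showing no growth.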

Bacillus subtilis [5] = test: Antibacterial activity against Bacillus subtilis ATCC 9372 up to 800 ug/ml after 2 days by broth dilution method; assay type: functional, organism-based; how it was run: as §1
Bacillus subtilis [6] = test: Antibacterial activity against Bacillus subtilis ATCC 9372 after 2 days by broth dilution method; assay type: functional; conditions: ATCC 9372, 48 h; how it was run: as §1
Streptococcus mutans [7] = test: Ratio of MIC for Streptococcus mutans ATCC 25175 to MIC for Streptococcus mutans ATCC 25175 in presence of 0.5 MIC of crinitol; assay type: functional
Staphylococcus aureus [8] = test: Antibacterial activity against Staphylococcus aureus ATCC 12598 after 2 days by broth dilution method; assay type: functional; conditions: ATCC 12598, 48 h; how it was run: as §1
Cutibacterium acnes [9] = test: Antibacterial activity against Propionibacterium acnes ATCC 11827 after 2 days by broth dilution method in presence of 0.5 MIC of crinitol; assay type: functional; conditions: ATCC 11827, 48 h
Streptococcus mutans [10] = test: Antibacterial activity against Streptococcus mutans ATCC 25175 after 2 days by broth dilution method; assay type: functional; conditions: ATCC 25175, 48 h; how it was run: as §2
[11] = test system: Corynebacterium ammoniagenes; test: Antibacterial activity against Brevibacterium ammoniagenes ATCC 6872 after 2 days by broth dilution method; assay type: functional; conditions: ATCC 6872, 48 h; how it was run: as §1
Cutibacterium acnes [12] = test: Antibacterial activity against Propionibacterium acnes ATCC 11827 after 2 days by broth dilution method; assay type: functional; conditions: ATCC 11827, 48 h; how it was run: as §1
Bacillus subtilis [13] = test: Antibacterial activity against Bacillus subtilis ATCC 9372 after 2 days by broth dilution method in presence of 0.5 MIC of crinitol; assay type: functional; conditions: ATCC 9372, 48 h
[14] = test system: Corynebacterium ammoniagenes; test: Antibacterial activity against Brevibacterium ammoniagenes ATCC 6872 after 2 days by broth dilution method in presence of 0.5 MIC of crinitol; assay type: functional; conditions: ATCC 6872, 48 h
Staphylococcus aureus [15] = test: Antibacterial activity against Staphylococcus aureus ATCC 12598 after 2 days by broth dilution method in presence of 0.5 MIC of crinitol; assay type: functional; conditions: ATCC 12598, 48 h
Streptococcus mutans [16] = test: Antibacterial activity against Streptococcus mutans ATCC 25175 after 2 days by broth dilution method in presence of 0.5 MIC of crinitol; assay type: functional; conditions: ATCC 25175, 48 h
Staphylococcus aureus [17] = test: Antibacterial activity against Staphylococcus aureus ATCC 12598 after 2 days by broth dilution method in presence of 0.5 MIC of butylated hydroxytoluene; assay type: functional; conditions: ATCC 12598, 48 h
How it was run: (§3)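 Checkerboard: twofold dilutions of crinitol crossed with twofold dilutions of the antioxidant (BHA or BHT). Medium was nutrient broth/yeast extract/glucose, or 3.7% brain heart infusion for S. mutans. DMF at 1% final, 2-day-old inoculum, stationary culture 2 days. Growth by OD 660 nm; MIC = lowest concentration without growth.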

[18] = test system: Corynebacterium ammoniagenes; test: Antibacterial activity against Brevibacterium ammoniagenes ATCC 6872 after 2 days by broth dilution method in presence of 0.5 MIC of butylated hydroxyanisole; assay type: functional; conditions: ATCC 6872, 48 h; how it was run: as §3
[19] = test system: Corynebacterium ammoniagenes; test: Antibacterial activity against Brevibacterium ammoniagenes ATCC 6872 after 2 days by broth dilution method in presence of 0.5 MIC of butylated hydroxytoluene; assay type: functional; conditions: ATCC 6872, 48 h; how it was run: as §3
Staphylococcus aureus [20] = test: Antibacterial activity against Staphylococcus aureus ATCC 12598 after 2 days by broth dilution method in presence of 0.5 MIC of butylated hydroxyanisole; assay type: functional; conditions: ATCC 12598, 48 h; how it was run: as §3
Cutibacterium acnes [21] = test: Ratio of MIC for Propionibacterium acnes ATCC 11827 to MIC for Propionibacterium acnes ATCC 11827 in presence of 0.5 MIC of butylated hydroxytoluene; assay type: functional
Bacillus subtilis [22] = test: Antibacterial activity against Bacillus subtilis ATCC 9372 after 2 days by broth dilution method in presence of 0.5 MIC of butylated hydroxytoluene; assay type: functional; conditions: ATCC 9372, 48 h; how it was run: as §3
Bacillus subtilis [23] = test: Antibacterial activity against Bacillus subtilis ATCC 9372 after 2 days by broth dilution method in presence of 0.5 MIC of butylated hydroxyanisole; assay type: functional; conditions: ATCC 9372, 48 h; how it was run: as §3
Streptococcus mutans [24] = test: Antibacterial activity against Streptococcus mutans ATCC 25175 after 2 days by broth dilution method in presence of 0.5 MIC of butylated hydroxytoluene; assay type: functional; conditions: ATCC 25175, 48 h; how it was run: as §3
Bacillus subtilis [25] = test: Ratio of MIC for Bacillus subtilis ATCC 9372 to MIC for Bacillus subtilis ATCC 9372 in presence of 0.5 MIC of butylated hydroxytoluene; assay type: functional
Streptococcus mutans [26] = test: Ratio of MIC for Streptococcus mutans ATCC 25175 to MIC for Streptococcus mutans ATCC 25175 in presence of 0.5 MIC of butylated hydroxytoluene; assay type: functional
Cutibacterium acnes [27] = test: Ratio of MIC for Propionibacterium acnes ATCC 11827 to MIC for Propionibacterium acnes ATCC 11827 in presence of 0.5 MIC of butylated hydroxyanisole; assay type: functional
Streptococcus mutans [28] = test: Antibacterial activity against Streptococcus mutans ATCC 25175 after 2 days by broth dilution method in presence of 0.5 MIC of butylated hydroxyanisole; assay type: functional; conditions: ATCC 25175, 48 h; how it was run: as §3
Cutibacterium acnes [29] = test: Antibacterial activity against Propionibacterium acnes ATCC 11827 after 2 days by broth dilution method in presence of 0.5 MIC of butylated hydroxytoluene; assay type: functional; conditions: ATCC 11827, 48 h; how it was run: as §3
[30] = test system: Corynebacterium ammoniagenes; test: Ratio of MIC for Brevibacterium ammoniagenes ATCC 6872 to MIC for Brevibacterium ammoniagenes ATCC 6872 in presence of 0.5 MIC of butylated hydroxyanisole; assay type: functional
Bacillus subtilis [31] = test: Ratio of MIC for Bacillus subtilis ATCC 9372 to MIC for Bacillus subtilis ATCC 9372 in presence of 0.5 MIC of butylated hydroxyanisole; assay type: functional
Cutibacterium acnes [32] = test: Antibacterial activity against Propionibacterium acnes ATCC 11827 after 2 days by broth dilution method in presence of 0.5 MIC of butylated hydroxyanisole; assay type: functional; conditions: ATCC 11827, 48 h; how it was run: as §3
[33] = test system: Corynebacterium ammoniagenes; test: Ratio of MIC for Brevibacterium ammoniagenes ATCC 6872 to MIC for Brevibacterium ammoniagenes ATCC 6872 in presence of 0.5 MIC of butylated hydroxytoluene; assay type: functional

Structure (SMILES) | Activity (Staphylococcus aureus [1]) | Activity (Cutibacterium acnes [2]) | Activity [3] | Activity (Streptococcus mutans [4]) | Activity (Bacillus subtilis [5]) | MIC (Bacillus subtilis [6]) [µg/mL] | MIC (Staphylococcus aureus [8]) [µg/mL] | MIC (Streptococcus mutans [10]) [µg/mL] | MIC [11] [µg/mL] | MIC (Cutibacterium acnes [12]) [µg/mL] | other results
CC(=O)OC/C=C(\C)CC/C=C(\C)C[C@H](/C=C(\C)CCC=C(C)C)OC(C)=O | inactive | inactive | inactive | inactive | inactive |  |  |  |  |  | 
COc1ccc(O)c(C(C)(C)C)c1.COc1ccc(O)cc1C(C)(C)C [BUTYLATED HYDROXYANISOLE] |  |  |  |  |  | 100 | 200 | 100 | 200 | 50 | Ratio (Streptococcus mutans [7]): 18; MIC (Cutibacterium acnes [9]): 6.25 µg/mL; MIC (Bacillus subtilis [13]): 50 µg/mL; MIC [14]: 100 µg/mL; MIC (Staphylococcus aureus [15]): 200 µg/mL; MIC (Streptococcus mutans [16]): 12.5 µg/mL
CC(C)=CCC/C(C)=C/CC/C(C)=C/CC/C(C)=C/CO | inactive | inactive | inactive | inactive | inactive |  |  |  |  |  | 
Cc1cc(C(C)(C)C)c(O)c(C(C)(C)C)c1 [BUTYLATED HYDROXYTOLUENE] |  |  |  |  |  | 25 (≈ 113 µM) | > 800 | 25 (≈ 113 µM) | 25 (≈ 113 µM) | 25 (≈ 113 µM) | Ratio (Streptococcus mutans [7]): 16; MIC (Cutibacterium acnes [9]): 6.25 µg/mL; MIC (Bacillus subtilis [13]): 6.25 µg/mL; MIC [14]: 12.5 µg/mL; MIC (Streptococcus mutans [16]): 1.57 µg/mL
CC(C)=CCC/C(C)=C/C(=O)C/C(C)=C/CC/C(C)=C/CO | inactive | inactive | inactive | inactive | inactive |  |  |  |  |  | 
CC(=O)O[C@@H](/C=C(\C)CCC=C(C)C)C/C(C)=C/CC/C(C)=C/CO | inactive | inactive | inactive | inactive | inactive |  |  |  |  |  | 
CC(C)=CCC/C(C)=C/[C@H](O)C/C(C)=C/CC/C(C)=C/CO [CRINITOL] |  |  |  |  |  | 50 (≈ 163 µM) | 400 (≈ 1310 µM) | 50 (≈ 163 µM) | 100 (≈ 326 µM) | 25 (≈ 81.6 µM) | MIC (Staphylococcus aureus [17]): 400 µg/mL; MIC [18]: 100 µg/mL; MIC [19]: 50 µg/mL; MIC (Staphylococcus aureus [20]): 400 µg/mL; Ratio (Cutibacterium acnes [21]): 4; MIC (Bacillus subtilis [22]): 12.5 µg/mL; MIC (Bacillus subtilis [23]): 50 µg/mL; MIC (Streptococcus mutans [24]): 0.78 µg/mL; Ratio (Bacillus subtilis [25]): 4; Ratio (Streptococcus mutans [26]): 64; Ratio (Cutibacterium acnes [27]): 4; MIC (Streptococcus mutans [28]): 12.5 µg/mL; MIC (Cutibacterium acnes [29]): 6.25 µg/mL; Ratio [30]: 1; Ratio (Bacillus subtilis [31]): 1; MIC (Cutibacterium acnes [32]): 6.25 µg/mL; Ratio [33]: 2
